# Test results from ChEMBL document CHEMBL1275390, “Synthesis and discovery of water-soluble microtubule targeting agents that bind to the colchicine site on tubulin and circumvent Pgp mediated resistance” (J Med Chem, 2010).
# Calls of active or inactive are those of the source. The calls are words filed in the database; no cut-off is given here.
# Columns and labels:
# MDA-MB-435 [1] = assay: Antiproliferative activity against human MDA-MB-435 cells by sulforhodamine B assay; type: functional, cell-based
# Procedure, shortened: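 SRB assay against cancer cells obtained from ATCC (MDA-MB-435, HeLa). IC50 is the concentration giving 50% inhibition of proliferation, taken as the mean of at least 3 independent experiments, each run in triplicate points.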
# SK-OV-3 [2] = assay: Antiproliferative activity against human SKOV3 cells by sulforhodamine B assay; type: functional, cell-based
# Procedure, shortened: (§1)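 Antiproliferative read-out by sulforhodamine B assay. HeLa and SK-OV-3 cells were from ATCC; SK-OV-3 MDR-1-6/6 is the Pgp-overexpressing, MDR-1-transduced isogenic partner of the parental line. Each IC50 is the mean of at least 3 independent experiments, with triplicate points in each.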
# SK-OV-3 [3] = assay: Antiproliferative activity against human SKOV3 cells expressing MDR1-6/6 by sulforhodamine B assay; type: functional, cell-based; procedure, shortened: as §1
# SK-OV-3 [4] = assay: Relative resistance, ratio of IC50 for human SKOV3 cells expressing MDR1-6/6 to IC50 for human SKOV3 cells; type: functional
# Procedure, shortened: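 Relative resistance (Rr) is the SRB-derived IC50 in Pgp-overexpressing, MDR-1-transduced SK-OV-3 MDR-1-6/6 cells divided by the IC50 in parental SK-OV-3 cells.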
# HeLa [5] = assay: Antiproliferative activity against human HeLa cells by sulforhodamine B assay; type: functional, cell-based; procedure, shortened: as §1
# HeLa [6] = assay: Antiproliferative activity against human HeLa cells expressing tubulin 3beta by sulforhodamine B assay; type: functional, cell-based
# HeLa [7] = assay: Relative resistance, ratio of IC50 for human HeLa cells expressing tubulin 3beta to IC50 for human HeLa cells; type: functional
# CCRF-CEM = assay: Growth inhibition of human CCRF-CEM cells by sulforhodamine B assay; type: functional
# HL-60(TB) = assay: Growth inhibition of human HL-60(TB) cells by sulforhodamine B assay; type: functional
# K562 = assay: Growth inhibition of human K562 cells by sulforhodamine B assay; type: functional
# MOLT-4 = assay: Growth inhibition of human MOLT4 cells by sulforhodamine B assay; type: functional
# SR = assay: Growth inhibition of human SR cells by sulforhodamine B assay; type: functional
# A549 = assay: Growth inhibition of human A549 cells by sulforhodamine B assay; type: functional
# EKVX = assay: Growth inhibition of human EKVX cells by sulforhodamine B assay; type: functional
# HOP-62 = assay: Growth inhibition of human HOP62 cells by sulforhodamine B assay; type: functional
# HOP-92 = assay: Growth inhibition of human HOP92 cells by sulforhodamine B assay; type: functional
# NCI-H226 = assay: Growth inhibition of human NCI-H226 cells by sulforhodamine B assay; type: functional
# NCI-H23 = assay: Growth inhibition of human NCI-H23 cells by sulforhodamine B assay; type: functional
# NCI-H322M = assay: Growth inhibition of human NCI-H322M cells by sulforhodamine B assay; type: functional
# NCI-H460 = assay: Growth inhibition of human NCI-H460 cells by sulforhodamine B assay; type: functional
# NCI-H522 = assay: Growth inhibition of human NCI-H522 cells by sulforhodamine B assay; type: functional
# COLO 205 = assay: Growth inhibition of human COLO205 cells by sulforhodamine B assay; type: functional
# HCC 2998 = assay: Growth inhibition of human HCC2998 cells by sulforhodamine B assay; type: functional
# HCT-15 = assay: Growth inhibition of human HCT15 cells by sulforhodamine B assay; type: functional
# HT-29 = assay: Growth inhibition of human HT-29 cells by sulforhodamine B assay; type: functional
# KM12 = assay: Growth inhibition of human KM12 cells by sulforhodamine B assay; type: functional
# SW-620 = assay: Growth inhibition of human SW620 cells by sulforhodamine B assay; type: functional
# SF-268 = assay: Growth inhibition of human SF268 cells by sulforhodamine B assay; type: functional
# SF-295 = assay: Growth inhibition of human SF295 cells by sulforhodamine B assay; type: functional
# SF-539 = assay: Growth inhibition of human SF539 cells by sulforhodamine B assay; type: functional
# SNB-19 = assay: Growth inhibition of human SNB19 cells by sulforhodamine B assay; type: functional
# SNB-75 = assay: Growth inhibition of human SNB75 cells by sulforhodamine B assay; type: functional
# U-251 = assay: Growth inhibition of human U251 cells by sulforhodamine B assay; type: functional
# LOX IMVI = assay: Growth inhibition of human LOXIMVI cells by sulforhodamine B assay; type: functional
# M14 = assay: Growth inhibition of human M14 cells by sulforhodamine B assay; type: functional
# MDA-MB-435 [8] = assay: Growth inhibition of human MDA-MB-435 cells by sulforhodamine B assay; type: functional
# SK-MEL-2 = assay: Growth inhibition of human SK-MEL-2 cells by sulforhodamine B assay; type: functional
# SK-MEL-28 = assay: Growth inhibition of human SK-MEL-28 cells by sulforhodamine B assay; type: functional
# SK-MEL-5 = assay: Growth inhibition of human SK-MEL-5 cells by sulforhodamine B assay; type: functional
# UACC-62 = assay: Growth inhibition of human UACC62 cells by sulforhodamine B assay; type: functional
# IGROV-1 = assay: Growth inhibition of human IGROV1 cells by sulforhodamine B assay; type: functional
# OVCAR-3 = assay: Growth inhibition of human OVCAR-3 cells by sulforhodamine B assay; type: functional
# OVCAR-4 = assay: Growth inhibition of human OVCAR4 cells by sulforhodamine B assay; type: functional
# OVCAR-5 = assay: Growth inhibition of human OVCAR5 cells by sulforhodamine B assay; type: functional
# OVCAR-8 = assay: Growth inhibition of human OVCAR8 cells by sulforhodamine B assay; type: functional
# NCI/ADR-RES = assay: Growth inhibition of human NCI/ADR-RES cells by sulforhodamine B assay; type: functional
# SK-OV-3 [9] = assay: Growth inhibition of human SKOV3 cells by sulforhodamine B assay; type: functional
# 786-0 = assay: Growth inhibition of human 786-0 cells by sulforhodamine B assay; type: functional
# A498 = assay: Growth inhibition of human A498 cells by sulforhodamine B assay; type: functional
# ACHN = assay: Growth inhibition of human ACHN cells by sulforhodamine B assay; type: functional
# RXF 393 = assay: Growth inhibition of human RXF393 cells by sulforhodamine B assay; type: functional
# SN12C = assay: Growth inhibition of human SN12C cells by sulforhodamine B assay; type: functional
# TK-10 = assay: Growth inhibition of human TK10 cells by sulforhodamine B assay; type: functional
# UO-31 = assay: Growth inhibition of human UO31 cells by sulforhodamine B assay; type: functional
# PC-3 = assay: Growth inhibition of human PC3 cells by sulforhodamine B assay; type: functional
# DU-145 = assay: Growth inhibition of human DU145 cells by sulforhodamine B assay; type: functional
# MCF7 = assay: Growth inhibition of human MCF7 cells by sulforhodamine B assay; type: functional
# MDA-MB-231 = assay: Growth inhibition of human MDA-MB-231 cells by sulforhodamine B assay; type: functional
# [10] = Growth inhibition of human Hs 578T cells by sulforhodamine B assay; type: functional
# MDA-MB-468 = assay: Growth inhibition of human MDA-MB-468 cells by sulforhodamine B assay; type: functional
# MDA-MB-435 [11] = assay: Cell cycle arrest in human MDA-MB-435 cells assessed as formation of aberrant mitotic spindles at 850 nM after 24 hrs using propidium iodide staining by flow cytometry; type: functional, cell-based
# MDA-MB-435 [12] = assay: Cell cycle arrest in human MDA-MB-435 cells assessed as mitotic accumulation at 850 nM after 24 hrs using propidium iodide staining by flow cytometry; type: functional, cell-based
# Procedure, shortened: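 Cells were then harvested, stained with Krishan's reagent (propidium iodide) and analysed by flow cytometry. Data are plotted as propidium iodide intensity versus number of events.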
# Bos taurus = species on record: Bos taurus; assay: Displacement of [3H]colchicine from bovine brain tubulin at 5 uM after 10 mins
smiles,measurement,setting,value
COc1ccc(Nc2nc(C)nc3c2CC(C)C3)cc1 (racemic),IC50,MDA-MB-435 [1],> 10000 nM
COc1ccc(/C=C\c2cc(OC)c(OC)c(OC)c2)cc1OP(=O)(O)O [FOSBRETABULIN],IC50,SK-OV-3 [2],4.5 nM
same,IC50,SK-OV-3 [3],6.6 nM
same,Ratio,SK-OV-3 [4],1.5
same,IC50,HeLa [5],4.7 nM
same,IC50,HeLa [6],5.7 nM
same,Ratio,HeLa [7],1.2
COc1ccc(Nc2[nH]c(C)nc3nccc2-3)cc1,IC50,MDA-MB-435 [1],> 10000 nM
COc1ccc(N(C)c2nc(C)nc3[nH]ccc23)cc1,GI50,CCRF-CEM,315 nM
same,GI50,HL-60(TB),190 nM
same,GI50,K562,179 nM
same,GI50,MOLT-4,503 nM
same,GI50,SR,87.6 nM
same,GI50,A549,723 nM
same,GI50,EKVX,875 nM
same,GI50,HOP-62,291 nM
same,GI50,HOP-92,4800 nM
same,GI50,NCI-H226,623 nM
same,GI50,NCI-H23,438 nM
same,GI50,NCI-H322M,428 nM
same,GI50,NCI-H460,351 nM
same,GI50,NCI-H522,40.2 nM
same,GI50,COLO 205,243 nM
same,GI50,HCC 2998,271 nM
same,GI50,HCT-15,275 nM
same,GI50,HT-29,279 nM
same,GI50,KM12,181 nM
same,GI50,SW-620,246 nM
same,GI50,SF-268,449 nM
same,GI50,SF-295,269 nM
same,GI50,SF-539,288 nM
same,GI50,SNB-19,612 nM
same,GI50,SNB-75,185 nM
same,GI50,U-251,440 nM
same,GI50,LOX IMVI,407 nM
same,GI50,M14,218 nM
same,GI50,MDA-MB-435 [8],44.2 nM
same,GI50,SK-MEL-2,251 nM
same,GI50,SK-MEL-28,603 nM
same,GI50,SK-MEL-5,177 nM
same,GI50,UACC-62,625 nM
same,GI50,IGROV-1,340 nM
same,GI50,OVCAR-3,192 nM
same,GI50,OVCAR-4,7730 nM
same,GI50,OVCAR-5,1670 nM
same,GI50,OVCAR-8,639 nM
same,GI50,NCI/ADR-RES,164 nM
same,GI50,SK-OV-3 [9],248 nM
same,GI50,786-0,433 nM
same,GI50,A498,198 nM
same,GI50,ACHN,556 nM
same,GI50,RXF 393,226 nM
same,GI50,SN12C,854 nM
same,GI50,TK-10,390 nM
same,GI50,UO-31,307 nM
same,GI50,PC-3,509 nM
same,GI50,DU-145,269 nM
same,GI50,MCF7,314 nM
same,GI50,MDA-MB-231,1260 nM
same,GI50,[10],249 nM
same,GI50,MDA-MB-468,208 nM
same,Activity,MDA-MB-435 [11],Active
same,Activity,MDA-MB-435 [12],Active
same,IC50,SK-OV-3 [2],278 nM
same,IC50,SK-OV-3 [3],435 nM
same,IC50,HeLa [5],270 nM
same,IC50,HeLa [6],186 nM
same,inhibition,Bos taurus,70%
COc1cc2c(cc1O)CC[C@@H]1[C@@H]2CC[C@]2(C)[C@@H](O)CC[C@@H]12 [2-METHOXYESTRADIOL],IC50,SK-OV-3 [2],867 nM
same,IC50,SK-OV-3 [3],2270 nM
same,Ratio,SK-OV-3 [4],2.6
same,IC50,HeLa [6],586 nM
same,Ratio,HeLa [7],1
